Measurements published in article PMC12214485 (Scientific Reports, 2025).

Experiment: DPPH free radical scavenging assay
How it was run: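 Each well held test compound and DPPH (added as 150 µM solution, half the well volume), made up with methanol. Incubated 30 min at room temperature, then absorbance read at 517 nm. Percent inhibition was calculated from blank and sample absorbances. Ascorbic acid served as reference. Three independent experiments were run, each in triplicate.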

**Q.** With `O=C1O[C@H]([C@@H](O)CO)C(O)=C1O` [Vitamin C, Ascorbic acid] as the molecule, how does the antioxidant activity read?
**A.** The antioxidant activity was 95.1571 ± 0.057 µg/mL.
